Legend:
[1] = test system: HEK293; test: Cytotoxicity against HEK293 cells after 16 hrs by alamar blue assay; assay type: cell-based, Homo sapiens
In short: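 HEK293T cells grown in DMEM-based medium with 10% newborn bovine serum at 37 °C, 5% CO2. Doubling dilutions of compound added for 16 h, then resazurin added. Fluorescence read at emission 590 nm after a further 24 h.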

[2] = test system: Leishmania mexicana; test: Antileishmanial activity against Leishmania mexicana MNYC/BZ/62/M379 amastigotes after 48 hrs by alamar blue assay; assay type: functional, organism-based
In short: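 Axenic L. mexicana MNYC/BZ/62/M379 amastigotes kept at 33 °C under CO2 in Schneider's Drosophila medium with 20% FBS and 0.3% gentamycin. Alamar Blue fluorescence read-out.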

[3] = test system: Trypanosoma brucei brucei; test: Antitrypanosomal activity against Trypanosoma brucei brucei 427 after 48 hrs by alamar blue assay; assay type: functional, organism-based
[4] = test system: Leishmania major; test: Antileishmanial activity against Leishmania major Friedlin promastigotes after 48 hrs by alamar blue assay; assay type: functional, organism-based
In short: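 L. major Friedlin promastigotes grown in HOMEM with 10% FBS at 25 °C. Alamar Blue fluorescence assay in 96-well plates. 3–6 independent experiments unless noted.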

[5] = test system: Trypanosoma brucei brucei; test: Antitrypanosomal activity against diminazene-resistant Trypanosoma brucei brucei deltaTbat1-KO after 48 hrs by alamar blue assay; assay type: functional, organism-based
[6] = test system: Trypanosoma brucei brucei; test: Antitrypanosomal activity against multidrug-resistant Trypanosoma brucei brucei B48 after 48 hrs by alamar blue assay; assay type: functional, organism-based; conditions: B48, 48 h
[7] = Homo sapiens, HEK293, 16 h, read-out: EC50
[8] = Leishmania mexicana, MNYC/BZ/62/M379, 48 h, read-out: EC50
[9] = Trypanosoma brucei, 427, 48 h, read-out: EC50
[10] = Leishmania major, Friedlin, 48 h, read-out: EC50

Structure (SMILES) | EC50 ([1]; hek293) | EC50 [2] | EC50 [3] | EC50 [4] | EC50 [1, 7] | EC50 [2, 8] | EC50 [3, 9] | EC50 [5] | EC50 [4, 10] | EC50 [6]
COc1cc(/C=C/C(=O)CC(=O)/C=C/c2ccc(OC(=O)c3ccccc3)c(OC)c2)ccc1OC(=O)c1ccccc1 | ND(Insoluble) | ND(Insoluble) | ND(Insoluble) | ND(Insoluble) |  |  |  |  |  | 
COc1cc(/C=C/C(=O)CC(=O)/C=C/c2ccc(OCCO)cc2)ccc1O |  |  |  |  | 46 µM | 32 µM | 0.7 µM | 0.85 µM | 9.7 µM | 1.1 µM
COc1cc(/C=C/C(=O)CC(=O)/C=C/c2cc(OC)c(O)c([N+](=O)[O-])c2)ccc1O |  |  |  |  | 82 µM | 14 µM | 15 µM | 18 µM | 28 µM | 25 µM
COc1cc(/C=C/C(=O)CC(=O)/C=C/c2ccc(OC(C)=O)cc2)ccc1OC(C)=O |  |  |  |  | 49 µM | 43 µM | 1.5 µM | 2 µM | > 100 µM | 0.92 µM
CCCCCOc1ccc(CC/C=C/C(=O)CCc2ccc(OCCCCC)c(OC)c2)cc1OC |  |  |  |  | 43 µM | 53 µM | 1.1 µM | 1.2 µM | 6.6 µM | 1.8 µM
COc1cc(CC/C=C/C(=O)CCc2ccc(OC(C)=O)c(OC)c2)ccc1OC(C)=O |  |  |  |  | 30 µM | 35 µM | 0.052 µM | 0.042 µM | 7.8 µM | 0.021 µM
COc1cc(CCCCC(=O)CCc2ccc(O)c(OC)c2)ccc1O |  |  |  |  | 140 µM | > 50 µM | 32 µM | 28 µM | 37 µM | 27 µM
COc1cc(CCC(=O)CC(=O)CCc2ccc(O)c(O)c2)ccc1O |  |  |  |  | 130 µM | 16 µM | 0.5 µM | 0.52 µM | 11 µM | 0.43 µM
COc1cc(/C=C/C(=O)CC(=O)/C=C/c2ccc(O)cc2)ccc1OC(=O)c1ccccc1 |  |  |  |  | 370 µM | > 100 µM | 1.2 µM | 1.6 µM | 42 µM | 4.7 µM
COc1cc(/C=C/C(=O)CC(=O)/C=C/c2ccc(OC(=O)c3ccccc3)cc2)ccc1OC(=O)c1ccccc1 | ND(Insoluble) | ND(Insoluble) | ND(Insoluble) | ND(Insoluble) |  |  |  |  |  | 
O=C(/C=C/c1ccc(O)cc1)CC(=O)/C=C/c1ccc(OC(=O)c2ccccc2)cc1 |  |  |  |  | 270 µM | > 100 µM | 4.1 µM | 10 µM | 60 µM | 12 µM
CCCOc1ccc(/C=C/C(=O)CC(=O)/C=C/c2ccc(OCCC)c(OC)c2)cc1OC |  |  |  |  | > 500 µM | 34 µM | 1.3 µM | 1.8 µM | 28 µM | 1.6 µM
COc1cc(/C=C/C(=O)CC(=O)/C=C/c2ccc(OCC=C(C)C)c(OC)c2)ccc1O |  |  |  |  | > 500 µM | 21 µM | 1.4 µM | 1.7 µM | 7.6 µM | 2 µM
COc1cc(/C=C/C(=O)CC(=O)/C=C/c2ccc(OCC=C(C)C)cc2)ccc1OCC=C(C)C |  |  |  |  | > 500 µM | 27 µM | 1.9 µM | 2.9 µM | 48 µM | 3.1 µM
COc1ccc(/C=C/C(=O)CC(=O)/C=C/c2ccc(O)c(OC)c2)cc1 |  |  |  |  | 79 µM | 38 µM | 1.7 µM | 2 µM | 23 µM | 2.1 µM
COc1ccc(/C=C/C(=O)CC(=O)/C=C/c2ccc(OC)c(OC)c2)cc1 |  |  |  |  | 690 µM | 61 µM | 1.6 µM | 1.9 µM | 23 µM | 1.9 µM

Structure (SMILES) | EC50 ([1]; hek293) | EC50 [2] | EC50 [3] | EC50 [4] | EC50 [1, 7] | EC50 [2, 8] | EC50 [3, 9] | EC50 [5] | EC50 [4, 10] | EC50 [6]
COc1ccc(/C=C/C(=O)CC(=O)/C=C/c2ccc(O)cc2)cc1 |  |  |  |  | 400 µM | 32 µM | 8.9 µM | 8.8 µM | 87 µM | 2.9 µM
O=C(/C=C/c1ccc(OC(=O)c2ccccc2)cc1)CC(=O)/C=C/c1ccc(OC(=O)c2ccccc2)cc1 | ND(Insoluble) | ND(Insoluble) | ND(Insoluble) | ND(Insoluble) |  |  |  |  |  | 
COc1cc(/C=C/C=C/C(=O)CCc2ccc(O)c(OC)c2)ccc1O |  |  |  |  | 76 µM | 22 µM | 4.1 µM | 9.7 µM | 30 µM | 2.2 µM
COc1cc(/C=C/C(=O)CC(=O)/C=C/c2ccc(OCCO)c(OC)c2)ccc1O |  |  |  |  | 25 µM | 30 µM | 2.9 µM | 2.9 µM | 22 µM | 1.8 µM
COc1cc(/C=C/C(=O)CC(=O)/C=C/c2ccc(OCCO)c(OC)c2)ccc1OCCO |  |  |  |  | 20 µM | 37 µM | 1.8 µM | 2.3 µM | 33 µM | 1.6 µM
COc1ccc(CCC(=O)CC(O)CCc2ccc(OC)c(OC)c2)cc1OC (stereo unspecified) |  |  |  |  | 370 µM | > 100 µM |  |  | 41 µM | 
COc1cc(/C=C/C(=O)CC(=O)/C=C/c2ccc(OC(C)=O)c(OC)c2)ccc1OC(C)=O |  |  |  |  | 80 µM | 34 µM | 1.6 µM | 2.2 µM | 73 µM | 1.2 µM
O=C(/C=C/c1ccc(O)c(O)c1)CC(=O)/C=C/c1ccc(O)c(O)c1 |  |  |  |  | 39 µM | 12 µM | 1.8 µM | 2.5 µM | 26 µM | 3.4 µM
COc1cc(/C=C/C=C/C(=O)/C=C/c2ccc(O)c(OC)c2)ccc1O |  |  |  |  | 22 µM | 4.8 µM | 1.1 µM | 1.4 µM | 7.4 µM | 0.58 µM
O=C(/C=C/c1ccc(O)cc1)CC(=O)/C=C/c1ccc(O)cc1 [BISDEMETHOXYCURCUMIN] |  |  |  |  | 200 µM | 63 µM | 7.7 µM | 9.5 µM | 72 µM | 4.5 µM
O=C(/C=C/CCc1ccc(O)c(O)c1)CCc1ccc(O)c(O)c1 [DEHYDROHIRSUTANONOL] |  |  |  |  | 220 µM | 17 µM | 2.5 µM | 3.2 µM | > 100 µM | 
COc1cc(/C=C/C(O)=C/C(=O)/C=C/c2ccc(O)cc2)ccc1O [DEMETHOXYCURCUMIN] |  |  |  |  | 40 µM | 37 µM | 4.6 µM | 5.9 µM | 37 µM | 2.2 µM
COc1cc(CCC(O)CC(O)CCc2ccc(O)c(OC)c2)ccc1O (stereo unspecified) [OCTAHYDROCURCUMIN] |  |  |  |  |  | > 100 µM | 78 µM | 61 µM | > 100 µM | > 100 µM
N=C(N)c1ccc(OCCCCCOc2ccc(C(=N)N)cc2)cc1 [PENTAMIDINE] |  |  |  |  |  | 16 µM |  |  | 3.8 µM | 0.67 µM
COc1cc(CCC(=O)CC(=O)CCc2ccc(O)cc2)ccc1O [TETRAHYDRODEMETHOXYCURCUMIN] |  |  |  |  |  | > 50 µM | 22 µM | 34 µM | > 100 µM | 18 µM

Reference: ChEMBL document CHEMBL1154833, “Curcuminoid analogs with potent activity against Trypanosoma and Leishmania species” (Eur J Med Chem, 2010)
